The results in this text go back to ChEMBL document CHEMBL3352570, “ST7612AA1, a thioacetate-ω(γ-lactam carboxamide) derivative selected from a novel generation of oral HDAC inhibitors” (J Med Chem, 2014).

For orientation: IC50 means the midpoint of a concentration-inhibition curve. A higher IC50 goes with weaker potency. What is called half-life is the time needed for the level to fall by half in the phase considered. A higher half-life goes with slow loss.

The nature of series [1]: Efflux ratio of permeability from apical to basolateral side to basolateral to apical side of human Caco2 cells in presence of digoxin. It counts as ADME, cell-based. Particulars: caco-2. The gist of the method:
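Caco-2 AB/BA flux ratio measured with digoxin coincubated with test and reference compounds. Means of at least three experiments.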

A further series concerns the target Histone deacetylase 2 (Homo sapiens, UniProt Q92769). Put plainly: Inhibition of HDAC2 (unknown origin) using fluorogenic tetrapeptide RHKK(Ac) substrate by fluorescence assay.
Another series concerns the target T1, Histone deacetylase 11 (Homo sapiens, UniProt Q96DB2).
T1 sequence (Q96DB2 whole entry): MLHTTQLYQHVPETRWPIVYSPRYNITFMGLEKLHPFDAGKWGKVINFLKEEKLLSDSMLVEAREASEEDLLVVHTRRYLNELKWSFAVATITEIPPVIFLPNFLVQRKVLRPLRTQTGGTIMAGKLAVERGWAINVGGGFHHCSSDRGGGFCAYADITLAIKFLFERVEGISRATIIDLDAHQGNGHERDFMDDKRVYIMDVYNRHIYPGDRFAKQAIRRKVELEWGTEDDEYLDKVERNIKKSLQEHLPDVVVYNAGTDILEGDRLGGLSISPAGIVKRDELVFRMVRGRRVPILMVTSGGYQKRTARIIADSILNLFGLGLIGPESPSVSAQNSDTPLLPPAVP
Put plainly: Inhibition of HDAC11 (unknown origin) using fluorogenic tetrapeptide RHKK(Ac) substrate by fluorescence assay.

Another series addresses Histone deacetylase 3 (Homo sapiens, UniProt O15379). As to the kind of experiment: Inhibition of HDAC3 (unknown origin) using fluorogenic tetrapeptide RHKK(Ac) substrate by fluorescence assay.
For series [2], the target named is T2, Protein deacetylase HDAC6 (Homo sapiens, UniProt Q9UBN7).
T2 sequence (Q9UBN7 whole entry): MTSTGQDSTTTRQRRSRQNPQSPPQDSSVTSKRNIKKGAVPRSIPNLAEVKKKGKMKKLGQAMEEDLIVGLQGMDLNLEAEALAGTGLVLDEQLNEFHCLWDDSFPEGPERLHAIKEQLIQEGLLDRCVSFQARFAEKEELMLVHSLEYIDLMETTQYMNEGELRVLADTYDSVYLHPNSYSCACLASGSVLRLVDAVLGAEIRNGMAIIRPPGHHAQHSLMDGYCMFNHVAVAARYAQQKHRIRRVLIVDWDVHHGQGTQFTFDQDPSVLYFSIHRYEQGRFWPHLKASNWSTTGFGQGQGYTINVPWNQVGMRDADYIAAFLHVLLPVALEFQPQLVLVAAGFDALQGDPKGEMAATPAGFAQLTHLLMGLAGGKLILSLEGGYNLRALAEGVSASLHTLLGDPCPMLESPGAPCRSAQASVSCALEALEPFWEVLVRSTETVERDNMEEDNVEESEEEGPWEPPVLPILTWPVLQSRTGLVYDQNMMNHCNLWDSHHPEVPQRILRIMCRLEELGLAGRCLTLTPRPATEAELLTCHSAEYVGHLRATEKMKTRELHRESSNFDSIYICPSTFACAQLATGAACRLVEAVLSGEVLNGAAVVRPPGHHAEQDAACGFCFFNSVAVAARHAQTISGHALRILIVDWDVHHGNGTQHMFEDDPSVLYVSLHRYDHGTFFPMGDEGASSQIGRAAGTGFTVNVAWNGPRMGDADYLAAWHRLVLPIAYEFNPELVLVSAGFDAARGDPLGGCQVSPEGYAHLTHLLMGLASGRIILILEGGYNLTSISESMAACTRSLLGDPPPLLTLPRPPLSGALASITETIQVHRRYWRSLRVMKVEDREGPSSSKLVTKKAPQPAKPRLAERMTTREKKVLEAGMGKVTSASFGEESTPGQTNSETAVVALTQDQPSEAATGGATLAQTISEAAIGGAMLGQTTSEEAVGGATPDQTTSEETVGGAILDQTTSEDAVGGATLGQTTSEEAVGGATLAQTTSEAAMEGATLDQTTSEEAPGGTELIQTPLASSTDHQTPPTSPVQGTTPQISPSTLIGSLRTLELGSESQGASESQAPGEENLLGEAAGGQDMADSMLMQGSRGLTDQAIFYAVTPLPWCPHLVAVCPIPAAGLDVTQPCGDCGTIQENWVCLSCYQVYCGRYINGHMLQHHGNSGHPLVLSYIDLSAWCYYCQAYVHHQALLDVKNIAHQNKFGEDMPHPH
Put plainly: Inhibition of HDAC6 (unknown origin) using fluorogenic tetrapeptide RHKK(Ac) substrate by fluorescence assay.

Series [3] is described as follows: Half life in human hepatocytes at 5 uM by LCMS/MS analysis. The class given is ADME, cell-based, Hepatocyte. The gist of the method:
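Incubation in human hepatocytes. […] Values are means of at least three experiments.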

Another series deals with T3, Histone deacetylase 8 (Homo sapiens, UniProt Q9BY41).
T3 sequence (Q9BY41 whole entry): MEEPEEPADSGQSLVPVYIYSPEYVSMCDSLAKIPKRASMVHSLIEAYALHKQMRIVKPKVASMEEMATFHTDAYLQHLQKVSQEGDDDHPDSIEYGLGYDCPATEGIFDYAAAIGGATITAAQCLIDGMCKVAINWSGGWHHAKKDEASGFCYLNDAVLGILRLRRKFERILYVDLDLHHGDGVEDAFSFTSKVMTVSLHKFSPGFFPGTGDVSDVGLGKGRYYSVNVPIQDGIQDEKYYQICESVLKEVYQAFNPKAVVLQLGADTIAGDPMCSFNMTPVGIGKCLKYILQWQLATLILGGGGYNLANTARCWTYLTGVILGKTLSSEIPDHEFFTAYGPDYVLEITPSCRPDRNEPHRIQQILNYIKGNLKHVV
As to the kind of experiment: Inhibition of HDAC8 (unknown origin) using fluorogenic tetrapeptide RHK(Ac)K(Ac) substrate by fluorescence assay.

For series [4], the target named is T4, Polyamine deacetylase HDAC10 (Homo sapiens, UniProt Q969S8).
T4 sequence (Q969S8 whole entry): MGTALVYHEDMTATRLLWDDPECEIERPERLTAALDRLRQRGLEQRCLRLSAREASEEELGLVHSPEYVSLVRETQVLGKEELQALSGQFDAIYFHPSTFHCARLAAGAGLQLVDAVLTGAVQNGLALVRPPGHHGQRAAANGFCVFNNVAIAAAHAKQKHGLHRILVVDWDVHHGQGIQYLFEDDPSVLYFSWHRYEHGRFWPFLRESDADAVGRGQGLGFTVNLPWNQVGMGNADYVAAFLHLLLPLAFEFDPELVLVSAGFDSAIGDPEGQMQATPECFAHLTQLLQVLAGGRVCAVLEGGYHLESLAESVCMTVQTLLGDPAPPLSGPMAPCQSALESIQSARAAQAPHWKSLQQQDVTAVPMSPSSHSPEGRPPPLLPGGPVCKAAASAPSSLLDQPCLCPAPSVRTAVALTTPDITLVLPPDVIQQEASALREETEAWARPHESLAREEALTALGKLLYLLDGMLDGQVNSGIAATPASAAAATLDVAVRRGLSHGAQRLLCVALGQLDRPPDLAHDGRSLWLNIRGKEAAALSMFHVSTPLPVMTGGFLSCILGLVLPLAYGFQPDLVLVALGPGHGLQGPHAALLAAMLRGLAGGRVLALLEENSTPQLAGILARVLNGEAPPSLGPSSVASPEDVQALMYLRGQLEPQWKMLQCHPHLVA
Put plainly: Inhibition of HDAC10 (unknown origin) using fluorogenic tetrapeptide RHKK(Ac) substrate by fluorescence assay.

Sequence of Histone deacetylase 3 (O15379 whole entry): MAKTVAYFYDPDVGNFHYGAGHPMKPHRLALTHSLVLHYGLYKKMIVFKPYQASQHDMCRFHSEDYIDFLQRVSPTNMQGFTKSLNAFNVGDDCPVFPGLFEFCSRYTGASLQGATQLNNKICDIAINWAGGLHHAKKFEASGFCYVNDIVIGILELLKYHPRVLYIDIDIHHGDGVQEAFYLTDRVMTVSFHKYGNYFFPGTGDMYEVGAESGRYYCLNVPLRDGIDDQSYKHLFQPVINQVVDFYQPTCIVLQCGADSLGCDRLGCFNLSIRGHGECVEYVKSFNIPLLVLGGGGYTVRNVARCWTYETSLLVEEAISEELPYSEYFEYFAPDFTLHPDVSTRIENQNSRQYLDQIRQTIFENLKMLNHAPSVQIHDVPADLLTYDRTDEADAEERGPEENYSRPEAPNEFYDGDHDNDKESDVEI
Sequence of Histone deacetylase 2 (Q92769 whole entry): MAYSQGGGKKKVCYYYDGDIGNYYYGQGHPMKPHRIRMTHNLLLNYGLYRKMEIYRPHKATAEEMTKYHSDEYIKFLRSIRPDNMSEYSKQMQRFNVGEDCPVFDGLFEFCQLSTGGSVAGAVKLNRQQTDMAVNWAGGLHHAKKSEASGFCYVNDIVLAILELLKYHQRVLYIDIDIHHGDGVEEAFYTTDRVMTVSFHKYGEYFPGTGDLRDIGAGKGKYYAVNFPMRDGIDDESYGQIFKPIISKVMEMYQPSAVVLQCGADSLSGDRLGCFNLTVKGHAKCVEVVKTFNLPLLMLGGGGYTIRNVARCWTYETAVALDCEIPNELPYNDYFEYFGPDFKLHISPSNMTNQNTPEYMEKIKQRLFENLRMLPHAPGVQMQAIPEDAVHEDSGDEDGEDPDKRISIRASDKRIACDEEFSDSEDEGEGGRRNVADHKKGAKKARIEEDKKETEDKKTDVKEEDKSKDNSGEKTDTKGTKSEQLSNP

Regarding `O=C1CC[C@@H](C(=O)N[C@H](CCCCCS)C(=O)Nc2ccccc2)N1`, the Ratio in series [1] is reported as 3.6. Moreover, the IC50 on Histone deacetylase 2 was found to be 78 nM; on Histone deacetylase 11, 14 nM; at Histone deacetylase 3 it was 5 nM; in series [2] it was 3 nM; against Histone deacetylase 8 it was 281 nM; in series [4] it was 11 nM. Moreover, in series [3], the half-life at 5 µM came to 45 min.
